Experimental data as given in ChEMBL document CHEMBL4402600, “Discovery of a Dual Tubulin Polymerization and Cell Division Cycle 20 Homologue Inhibitor via Structural Modification on Apcin” (J Med Chem, 2020).

Tests used:
Type in all cases: functional, cell-based
MCF7 = test: Cytotoxicity in human MCF7 cells assessed as reduction in cell viability incubated for 48 hrs by MTT assay; settings: MCF7, 48 h
Summary of the method: (§1)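 Cells grown at 37°C, 5% CO₂ (HepG2, OVCAR-3, Caov-3 in DMEM + 10% FBS; A549, HeLa, A375, MCF-7 in RPMI 1640 + 10% FBS). Seeded at 4-5×10³/well in triplicate, adhered overnight, exposed to 0.03–300 μM (DMSO <0.1%) for 48 h. MTT added for 4 h, formazan dissolved in DMSO, absorbance read. IC50 from dose–response curves, mean ± SD of at least three independent experiments.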

HepG2 = test: Cytotoxicity in human HepG2 cells assessed as reduction in cell viability incubated for 48 hrs by MTT assay; settings: HepG2, 48 h; summary of the method: as §1
Caov-3 cell line = test: Cytotoxicity in human Caov3 cells assessed as reduction in cell viability incubated for 48 hrs by MTT assay; settings: Caov-3, 48 h; summary of the method: as §1
A549 = test: Cytotoxicity in human A549 cells assessed as reduction in cell viability incubated for 48 hrs by MTT assay; settings: A549, 48 h; summary of the method: as §1
HeLa = test: Cytotoxicity in human HeLa cells assessed as reduction in cell viability incubated for 48 hrs by MTT assay; summary of the method: as §1
OVCAR-3 = test: Cytotoxicity in human OVCAR3 cells assessed as reduction in cell viability incubated for 48 hrs by MTT assay; settings: OVCAR-3, 48 h; summary of the method: as §1
A-375 = test: Cytotoxicity in human A375 cells assessed as reduction in cell viability incubated for 48 hrs by MTT assay; settings: A-375, 48 h; summary of the method: as §1

SMILES | IC50 (MCF7) | IC50 (HepG2) | IC50 (Caov-3 cell line) | IC50 (A549) | IC50 (HeLa) | IC50 (OVCAR-3) | IC50 (A-375)
Cc1ncc([N+](=O)[O-])n1CCOC(=O)NC(n1cnc2c(Cl)nc(F)nc21)C(Cl)(Cl)Cl (stereo not given) | 62.1 µM | 55.1 µM | > 300 µM | > 300 µM | > 300 µM | > 300 µM | 121 µM
Cc1ncc([N+](=O)[O-])n1CCOC(=O)NC(n1cnc2ccccc21)C(Cl)(Cl)Cl (stereo not given) | > 300 µM | > 300 µM | > 300 µM | > 300 µM | 214 µM | > 300 µM | > 300 µM
Cc1ncc([N+](=O)[O-])n1CCOC(=O)NC(Nc1nccc(=O)[nH]1)C(Cl)(Cl)Cl (stereo not given) | > 300 µM | > 300 µM | > 300 µM | > 300 µM | > 300 µM | > 300 µM | > 300 µM
CCOC(=O)NC(n1cnc2c(N)nc(F)nc21)C(Cl)(Cl)Cl (stereo not given) | 0.8 µM | 1.4 µM | 0.6 µM | 0.5 µM | 0.9 µM | 0.5 µM | 1.8 µM
Cc1ncc([N+](=O)[O-])n1CCOC(=O)NC(Nc1nccc2ccccc12)C(Cl)(Cl)Cl (stereo not given) | > 300 µM | 46.8 µM | 81.1 µM | > 300 µM | > 300 µM | 61.4 µM | 37.3 µM
Cc1ncc([N+](=O)[O-])n1CCOC(=O)NC(n1cnc2c(N)nc(N)nc21)C(Cl)(Cl)Cl (stereo not given) | > 300 µM | 19.7 µM | > 300 µM | > 300 µM | 120 µM | > 300 µM | 170 µM
Nc1nc(F)nc2c1ncn2C(NC(=O)OCCc1ccccn1)C(Cl)(Cl)Cl (stereo not given) | 1 µM | 1 µM | 1.1 µM | 3.5 µM | 3 µM | 0.8 µM | 0.4 µM
O=C(NC(n1ncc2c(O)ncnc21)C(Cl)(Cl)Cl)OCCc1ccccn1 (stereo not given) | > 300 µM | 271 µM | > 300 µM | > 300 µM | > 300 µM | > 300 µM | > 300 µM
Cc1ncc([N+](=O)[O-])n1CCOC(=O)NC(n1cnc2c(Cl)nc(N)nc21)C(Cl)(Cl)Cl (stereo not given) | > 300 µM | > 300 µM | > 300 µM | > 300 µM | 57.3 µM | > 300 µM | > 300 µM
Cc1ncc([N+](=O)[O-])n1CCOC(=O)NC(n1cnc2c(N(C)C)ncnc21)C(Cl)(Cl)Cl (stereo not given) | > 300 µM | > 300 µM | 264 µM | 191 µM | 160 µM | > 300 µM | 27.3 µM
Cc1ncc([N+](=O)[O-])n1CCOC(=O)NC(n1cnc2c(NC(=O)c3ccccc3)ncnc21)C(Cl)(Cl)Cl (stereo not given) | > 300 µM | > 300 µM | > 300 µM | 244 µM | > 300 µM | 225 µM | > 300 µM
Cc1ncc([N+](=O)[O-])n1CCOC(=O)NC(Nc1nccc(Cl)n1)C(Cl)(Cl)Cl (stereo not given) | > 300 µM | > 300 µM | > 300 µM | 94.9 µM | > 300 µM | > 300 µM | 20 µM
CC(=O)Nc1nc2c(ncn2C(NC(=O)OCCn2c([N+](=O)[O-])cnc2C)C(Cl)(Cl)Cl)c(=O)[nH]1 (stereo not given) | > 300 µM | > 300 µM | > 300 µM | > 300 µM | > 300 µM | > 300 µM | > 300 µM
Nc1nc(N)c2ncn(C(NC(=O)OCCc3ccccn3)C(Cl)(Cl)Cl)c2n1 (stereo not given) | 136 µM | 28.1 µM | 29.7 µM | 270 µM | 220 µM | 30.9 µM | 300 µM
Cc1ncc([N+](=O)[O-])n1CCOC(=O)NC(Nc1nccc(N)n1)C(Cl)(Cl)Cl (stereo not given) | > 300 µM | > 300 µM | > 300 µM | > 300 µM | > 300 µM | > 300 µM | > 300 µM
Nc1nc(N)c2ncn(C(NC(=O)OCCN3CCOCC3)C(Cl)(Cl)Cl)c2n1 (stereo not given) | 125 µM | 8.6 µM | 10.5 µM | 47.2 µM | 47.5 µM | 11.5 µM | 94.7 µM
Cc1ncc([N+](=O)[O-])n1CCOC(=O)NC(n1cnc2c(Cl)nc(Cl)nc21)C(Cl)(Cl)Cl (stereo not given) | 218 µM | 54.6 µM | 224 µM | 72.8 µM | 142 µM | 162 µM | 68.5 µM
Nc1ncnc2c1cnn2C(NC(=O)OCCN1CCOCC1)C(Cl)(Cl)Cl (stereo not given) | 19.3 µM | 19.5 µM | 1 µM | 13.4 µM | < 10 µM | 0.8 µM | 1.2 µM

SMILES | IC50 (MCF7) | IC50 (HepG2) | IC50 (Caov-3 cell line) | IC50 (A549) | IC50 (HeLa) | IC50 (OVCAR-3) | IC50 (A-375)
Cc1ncc([N+](=O)[O-])n1CCOC(=O)NC(Nc1cc2ccccc2cn1)C(Cl)(Cl)Cl (stereo not given) | 141 µM | 26 µM | 95.2 µM | 84.3 µM | 38.9 µM | 109 µM | 12.5 µM
Nc1nc(Cl)nc2c1ncn2C(NC(=O)OCc1ccccc1)C(Cl)(Cl)Cl (stereo not given) | 138 µM | > 300 µM | 65 µM | 78.5 µM | > 300 µM | 37.9 µM | > 300 µM
Cc1c(Cl)nc(NC(NC(=O)OCCn2c([N+](=O)[O-])cnc2C)C(Cl)(Cl)Cl)nc1Cl (stereo not given) | 114 µM | 13.6 µM | 31.2 µM | 184 µM | 27.1 µM | 25 µM | 11.9 µM
Cc1ncc([N+](=O)[O-])n1CCOC(=O)NC(Nc1ccncn1)C(Cl)(Cl)Cl (stereo not given) | > 300 µM | > 300 µM | > 300 µM | > 300 µM | > 300 µM | > 300 µM | 5.3 µM
Cn1c([N+](=O)[O-])cnc1COC(=O)NC(n1cnc2c(N)nc(F)nc21)C(Cl)(Cl)Cl (stereo not given) | 1.5 µM | 3.8 µM | 0.3 µM | 0.5 µM | 0.2 µM | 0.6 µM | 2.7 µM
Cc1ncc([N+](=O)[O-])n1CCOC(=O)NC(n1cnc2c(N)ncnc21)C(Cl)(Cl)Cl (stereo not given) | > 300 µM | > 300 µM | > 300 µM | > 300 µM | > 300 µM | > 300 µM | 182 µM
CCOC(=O)NC(n1cnc2c(N)nc(Cl)nc21)C(Cl)(Cl)Cl (stereo not given) | 87.2 µM | 59 µM | 92.9 µM | 59.7 µM | 152 µM | 132 µM | 125 µM
Cc1ncc([N+](=O)[O-])n1CCOC(=O)NC(n1cnc2c(N)nc(Cl)nc21)C(Cl)(Cl)Cl (stereo not given) | > 300 µM | 7.3 µM | 144 µM | 160 µM | 218 µM | 131 µM | 246 µM
Cc1ncc([N+](=O)[O-])n1CCOC(=O)NC(Nc1ccc2ccccc2n1)C(Cl)(Cl)Cl (stereo not given) | 99.6 µM | 22.7 µM | 72.6 µM | 47.5 µM | 9.1 µM | 90.1 µM | 14 µM
Cn1c([N+](=O)[O-])cnc1COC(=O)NC(n1cnc2c(N)nc(Cl)nc21)C(Cl)(Cl)Cl (stereo not given) | 53.3 µM | 43.8 µM | 64.3 µM | 61.4 µM | 51.2 µM | 70.4 µM | 1.2 µM
O=C(NC(Nc1ncnc2c1cnn2C(NC(=O)OCCc1ccccn1)C(Cl)(Cl)Cl)C(Cl)(Cl)Cl)OCCc1ccccn1 (stereo not given) | 162 µM | 81.3 µM | 146 µM | 53.7 µM | 110 µM | > 300 µM | > 300 µM
Cc1ncc([N+](=O)[O-])n1CCOC(=O)NC(n1cnc2c(OCc3ccccc3)nc(N)nc21)C(Cl)(Cl)Cl (stereo not given) | 89.1 µM | 71.1 µM | > 300 µM | 146 µM | > 300 µM | > 300 µM | > 300 µM
Cc1ncc([N+](=O)[O-])n1CCOC(=O)NC(n1cnc2c(NCc3ccccc3)ncnc21)C(Cl)(Cl)Cl (stereo not given) | 96 µM | 33.2 µM | > 300 µM | 148 µM | 71.8 µM | 243 µM | > 300 µM
Cc1ncc([N+](=O)[O-])n1CCOC(=O)NC(n1cnc2c(Cl)ncnc21)C(Cl)(Cl)Cl (stereo not given) | > 300 µM | > 300 µM | > 300 µM | > 300 µM | > 300 µM | > 300 µM | > 300 µM
Cc1ncc([N+](=O)[O-])n1CCOC(=O)NC(Nc1nc(Cl)cc(Cl)n1)C(Cl)(Cl)Cl (stereo not given) | 32.4 µM | 23.3 µM | 22.5 µM | 49.5 µM | 15.6 µM | 17 µM | 8.1 µM
COc1ccnc(NC(NC(=O)OCCn2c([N+](=O)[O-])cnc2C)C(Cl)(Cl)Cl)n1 (stereo not given) | 186 µM | 79.8 µM | 157 µM | 264 µM | 128 µM | 198 µM | 44.1 µM
Cc1ncc([N+](=O)[O-])n1CCOC(=O)NC(Nc1nc(Cl)c(N)c(Cl)n1)C(Cl)(Cl)Cl (stereo not given) | 20.6 µM | 25.8 µM | 19.2 µM | 31.9 µM | 17.5 µM | 21.1 µM | 14 µM
